Source: PubChem BioAssay (Broad Institute)
Only some compounds are listed: those with a hit (about 2.6% of all), similar ones and a draw of the others.
FN deposition inh – inhibitors of fibronectin matrix deposition, primary screen, AH1F cells, Alexa488-fibronectin fluorescence, plate reader; inhibition, % at 12.6 µM; AID 743247, 2014; 350,000 tested, 0.086% active; AH1F fibroblasts, overnight;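 active means mean inhibition across replicates of 30% or more, regardless of how many single replicates reach that level; inconclusive means mean under 30% yet at least half of replicates reach 30%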;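 further: positive control wells lacked labelled fibronectin entirely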
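Assay system: AH1F fibroblasts / Quantity: 10000 cells per well / Medium: DMEM plus 2% serum, read in PBS / Reagent: labelled fibronectin 24 nM / Dosing: single dose, pinned / Times: 1 h cell attachment, overnight exposure to compound and label / Signal: fluorescence, ex 485 nm, em 525 nm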
rRNA inh HTS – reduced GFP signal of wild-type E. coli, primary screen, bacterial rRNA inhibitor project, GFP/RFP fluorescence, OD600, single point | E. coli WT GFP vs humanized-ribosome RFP mutants, 24 h; stronger effect = lower value; DMSO median 0, no signal -100 | GFP signal change (wild-type ribosome), % (no concentration beside the values) | 350,000 tested, 1.6% active;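 active means significant combined selectivity score with lowered wild-type GFP, culture density cut under 30%, mutant RFP and density less affected; inactive means any of these conditions unmet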
Vif inh – HIV Vif self-association inhibitors, primary screen, imaging, HEK293T, single point | 340,000 tested, 0.35% active | HEK293T cells, Vif self-association by quenched fluorescence, 24 h | inhibition, % at 7.49 µM; in the data active means inhibition above about 50%, passing the limit was not always enough; inconclusive means no clear call, values can overlap the other calls; inactive means below about 31%
miR-122 sensor – miR-122 Renilla sensor signal increase in Huh7, primary screen, miR-122 inhibitor project, cell-based, single point, plate reader | Huh7 miR-122 Renilla luciferase sensor, 48 h; neutral wells = 0, positive control = 100 | activation (reporter increase), % at 12.5 µM | AID 602342, 2012 | 340,000 tested, 0.3% active;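 active means mean replicate activation score at least 90 and every replicate individually at or above 90; inconclusive means only one of the two criteria met; inactive means neither criterion met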;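 further: higher luciferase means less miR-122 activity so hits act as miR-122 inhibitors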
S100A4 inh HTS – inhibitors of S100A4-myosin IIA peptide binding, primary screen, biochemical, fluorescence polarization, TAMRA-MyoIIA peptide; inhibition, % at 10.7 µM; 360,000 tested, 0.14% active;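 active means mean inhibition of at least 70% across replicates, with every replicate also reaching that level; inconclusive means mean inhibition reaches 70% but some replicates fall short; inactive means mean inhibition below 70%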
Target sequence (P26447 whole entry, looked up): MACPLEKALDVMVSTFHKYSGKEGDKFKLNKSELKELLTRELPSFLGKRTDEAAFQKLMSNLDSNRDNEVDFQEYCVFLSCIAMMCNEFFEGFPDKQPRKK
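Compound dosing: one dose per compound; test system: human S100A4 monomer with TAMRA-labelled myosin IIA peptide; probe or stimulus: TAMRA-labelled myosin IIA heavy-chain peptide probe, 5 nM; medium: HEPES buffer with Ca2+, pH 7.2; schedule: 5 min incubation before reading; benchmarks: neutral control DMSO, positive control TFP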
HIV Env fusion – inhibitors of HIV-1 Env-driven cell-cell fusion, primary screen, HeLa-JRFL effector, CEM21 target cells, luciferase; inhibition, % at 12.3 µM; 360,000 tested, 1.1% active; AID 651610, 2012;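 active means mean replicate inhibition score of at least 50 and every replicate individually at or above 50; inconclusive means only one of the two criteria met; inactive means mean below 50 and not all replicates reaching 50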;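 further: 0% = plate neutral controls and 100% = maraviroc near 300 nM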
The depositor's hits bear a star; ? = inconclusive; . = no result shown; [ ] = another dose, or the depositor's remark.

SMILES	FN deposition inh	rRNA inh HTS	Vif inh	miR-122 sensor	S100A4 inh HTS	HIV Env fusion
Cc1ccc(SCc2c(C(=O)N/N=C/c3ccccc3)nnn2-c2nonc2N)cc1	3	-16*	-7	.	2	6
CC1CN(S(=O)(=O)c2ccc(C(=O)NCCCn3ccnc3)cc2)CC(C)O1 (stereo not given)	9	21	52*	.	-4	5
C[C@@H]1CN([C@H](C)CO)C(=O)c2cc(NC(=O)Nc3ccc4c(c3)OCO4)ccc2O[C@H]1CN(C)Cc1ccncc1	6	0	0	-8[16.7 µM]	-1	58*
COc1ccccc1N(C)S(=O)(=O)c1ccc(C(=O)Nc2cccc(Br)c2)cc1	14	-34*	-7	-2	-6	17
CC(=O)C(C(c1ccccc1)N1CCOCC1)N1CCOCC1 (stereo not given)	-5	14	27	-7	-1	1
O=C(/C=C/c1cccc(Cl)c1)c1ccc([N+](=O)[O-])o1	59*	1	-3	.	6	?
C[C@@H]1CN([C@@H](C)CO)C(=O)CCCn2cc(nn2)CO[C@@H]1CN(C)Cc1ccc(O)cc1	-7	0	.	15[16.7 µM]	17	-19[16.7 µM]
OC(c1ccccc1)C1CN(Cc2ccccc2)CCC1(O)c1ccccc1 (stereo not given)	.	2	16	.	10	.
O=C(COc1ccccc1Cl)Nc1ccccc1C(=O)Nc1cccc(C(=O)O)c1	-1	-29*	3	5	-18	1
NS(=O)(=O)c1ccc(NC(=O)c2ccc(S(=O)(=O)N3CCCCCC3)cc2)cc1	11	-20*	-12	-8	2	.
O=C(C[C@H]1C=C[C@H](NC(=O)CCN2CCCCC2)[C@H](CO)O1)Nc1nccs1	1	0	.	-11[16.7 µM]	131*	4[16.7 µM]
Cc1cccc(Cc2c(C)nc3c(C(=O)N4CCN(Cc5ccc6c(c5)OCO6)CC4)cnn3c2C)c1	.	.	-6	-5	.	36
CC(C)CCNC(=O)C(c1ccco1)N(CC1CCCO1)C(=O)Cn1nnc2ccccc21 (stereo not given)	.	4	17	.	-9	.
CC[C@]12c3[nH]c4ccccc4c3CCN1C(=O)C(CC(=O)NCC13CC4CC(CC(C4)C1)C3)C[C@@H]2C(=O)N1CCN(C(=O)C2CC2)CC1 (stereo not given in full)	5	8	.	-13	1	100*
CS(=O)(=O)N1CCc2cc(C(=O)Nc3ccc(Cl)cc3)ccc21	10	9	-3	0	-2	-23
C[C@H](NC(=O)C[C@H]1C=C[C@@H](NC(=O)C2CCC2)[C@@H](CO)O1)c1ccccc1	-9	-1	.	.	-21	15[16.7 µM]
CC(=O)/C(=N/Nc1ccccc1[N+](=O)[O-])N1CCCc2ccccc21	3	-28*	1	-7	1	-13
O=C(c1ccco1)N1CCN(C(=S)Nc2ccc(Br)cc2Cl)CC1	12	-44*	12	.	-2	34
C[C@H](CO)N1C[C@H](C)[C@@H](CN(C)Cc2ccc3c(c2)OCO3)OCCCC[C@H](C)Oc2ccc(NC(=O)CCCN(C)C)cc2C1=O	.	4	.	2[16.7 µM]	17	14[16.7 µM]
CC(C)(C)CC(C)(C)NC(=S)Nc1ccc2nc(-c3ccccn3)c(-c3ccccn3)nc2c1	-1	.	?	-19	.	58*
COc1ccc(S(=O)(=O)N(C)C[C@@H]2OCCCC[C@@H](C)Oc3ccc(NC(=O)Nc4c(C)noc4C)cc3C(=O)N([C@H](C)CO)C[C@H]2C)cc1	-3	1	.	2[16.7 µM]	8	20[16.7 µM]
COc1ccc(Cl)cc1-c1cc(C(=O)Nc2ccccc2)[nH]n1	13	-43	-12	0	-5	-112
N#C/C(=N\Nc1ccc(Cl)cc1)C(=O)c1ccccc1	8	.	-12	12	.	78*
COc1ccc(/C=c2\s/c(=C/C(=O)c3ccc(C)cc3)[nH]c2=O)c(OC)c1	-3	38	97*	-3	38	11
CCCCN1C(=O)C(O)(CC(=O)c2ccco2)c2cc(Br)ccc21 (stereo not given)	-6	-14	-3	-3	-3	16
SMILES	FN deposition inh	rRNA inh HTS	Vif inh	miR-122 sensor	S100A4 inh HTS	HIV Env fusion
Cc1ccc2c(Cl)c(C(=O)N/N=C/c3cccn3C)sc2c1	-9	-22*	0	7	1	-8
Cc1cc(C(=O)Nc2cccc3c2O[C@H](CN(C)S(=O)(=O)c2cccs2)[C@H](C)CN([C@H](C)CO)C3=O)n(C)n1	-7	0	.	-4[16.7 µM]	0	.
CCCCn1c(N)c(N(CC)C(=O)c2cc(CC)c(C)s2)c(=O)[nH]c1=O	1	9	55*	.	-6	.
Cc1ccccc1-c1ccc([C@H]2[C@H]3CN(C(=O)NC4CCCC4)CCCCN3[C@H]2CO)cc1	.	-57	.	-12[16.7 µM]	-1	.
CCOc1ccccc1N1CCN(C(=O)CCCc2nc3ccccc3s2)CC1	3	-30*	17	.	2	9
CCn1c(-c2cc(-c3ccccc3)sc2N)n[nH]c1=S	-3	-30	-4	1	-13	-50
Cc1cc2nc(/C=C/c3nc4cc(C)c(C)cc4[nH]3)[nH]c2cc1C	6	5	-8	.	6	-12
C[C@H]1CCCCO[C@H](CN(C)C(=O)Nc2ccc(C(F)(F)F)cc2)[C@@H](C)CN([C@@H](C)CO)C(=O)c2cc(NC(=O)Cc3ccccc3)ccc2O1	-6	4	.	-14[16.7 µM]	.	66*[16.7 µM]
Clc1ccc(-c2c[n+](Cc3ccc(Cl)cc3Cl)c3n2CCCCC3)cc1	2	-51	-6	.	1	20
C[C@H]1CN(C)C(=O)c2cccc(N(C)C)c2O[C@H]1CN(C)C(=O)OC(C)(C)C	-12	1	.	.	.	.
Cc1ccc(NCc2nnc(SCC(=O)Nc3ccccc3)n2CC2CCCO2)c(C)c1 (stereo not given)	-5	.	2	151*	.	-51
COc1cccc(C(=O)NCCSc2c(C)[nH]c3ccccc23)c1OC	-13	-35	0	.	-2	4
Cc1cccc(NC(=O)/C(C#N)=C/c2ccc(F)cc2)n1	-3	-17	-8	-6	2	-8
C[C@H]1CN([C@@H](C)CO)S(=O)(=O)c2ccc(C#CC3CCCC3)cc2O[C@@H]1CN(C)Cc1cncnc1	-16	-29	.	60[16.7 µM]	.	-5[16.7 µM]
O=C(c1c[nH]c(C(=O)N2CCN(c3ccccc3F)CC2)c1)c1cccc(Cl)c1Cl	-2	-28*	7	.	-13	-36
COc1cc(/C=N/NC(=O)c2[nH]nc3c2CCc2ccccc2-3)ccc1O	-6	-20*	-14	16	-5	13
O=C(c1cnn2c(C(F)F)cc(-c3ccccc3)nc12)N1CCN(Cc2ccc3c(c2)OCO3)CC1	4	-17	.	.	-3	58*
C/C(CC1CC(COCC(C)C)OC1=O)=N\Nc1nc(-c2ccccc2)cs1 (stereo not given)	.	.	-2	7	.	-6
Cc1ccc(S(=O)(=O)N(C)C[C@@H]2Oc3ccc(NC(=O)Nc4ccc(C(F)(F)F)cc4)cc3CC(=O)N([C@@H](C)CO)C[C@@H]2C)cc1	-55	4	.	?	-4	31[16.7 µM]
CC12CCC(=O)N1C(C(=O)Nc1nc3ccc(S(C)(=O)=O)cc3s1)CS2 (stereo not given)	.	10	6	.	1	55*
